Where a SMILES comes first, the peptide text is derived from it. Bridges are numbered along the chain shown (N, C = ends).
What was measured:
[1] = target: Nicotinic acetylcholine receptor alpha6/alpha3/beta4 (Rattus norvegicus) (UniProt P04757+P12392+P43143); test: Inhibition of rat alpha6beta4 nAChR expressed in Xenopus laevis oocytes assessed as recovery of acethylcholine-evoked currents at 10 uM treated for 10 mins followed by compound washout by two-electrode voltage-clamp method relative to control; type: cell-based; parameters: scale not given: the % may be the effect or the level left; settings: Oocyte
[2] = target: T1, Neuronal acetylcholine receptor; alpha2/beta4 (Homo sapiens, UniProt P30926+Q15822); test: Inhibition of human alpha2beta4 nAChR expressed in Xenopus laevis oocytes assessed as inhibition of acetylcholine-induced current response by two-electrode voltage-clamp method; type: cell-based, Oocyte
T1 sequence (P30926 whole entry, the tested form may be a part): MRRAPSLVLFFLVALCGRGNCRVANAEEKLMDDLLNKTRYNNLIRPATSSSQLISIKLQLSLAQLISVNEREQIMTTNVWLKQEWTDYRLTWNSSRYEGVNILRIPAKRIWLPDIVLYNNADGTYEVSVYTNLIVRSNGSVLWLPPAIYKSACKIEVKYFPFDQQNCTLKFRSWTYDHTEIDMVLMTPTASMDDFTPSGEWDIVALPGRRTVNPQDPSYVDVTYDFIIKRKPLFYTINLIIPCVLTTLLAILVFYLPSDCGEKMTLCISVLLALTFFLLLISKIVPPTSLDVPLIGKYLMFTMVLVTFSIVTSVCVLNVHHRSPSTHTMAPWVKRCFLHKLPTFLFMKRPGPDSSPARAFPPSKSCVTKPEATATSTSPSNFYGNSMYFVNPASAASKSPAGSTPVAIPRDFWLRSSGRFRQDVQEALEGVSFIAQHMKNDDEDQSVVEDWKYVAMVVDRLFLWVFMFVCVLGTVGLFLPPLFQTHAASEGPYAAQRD
T1 sequence (Q15822 whole entry, the tested form may be a part): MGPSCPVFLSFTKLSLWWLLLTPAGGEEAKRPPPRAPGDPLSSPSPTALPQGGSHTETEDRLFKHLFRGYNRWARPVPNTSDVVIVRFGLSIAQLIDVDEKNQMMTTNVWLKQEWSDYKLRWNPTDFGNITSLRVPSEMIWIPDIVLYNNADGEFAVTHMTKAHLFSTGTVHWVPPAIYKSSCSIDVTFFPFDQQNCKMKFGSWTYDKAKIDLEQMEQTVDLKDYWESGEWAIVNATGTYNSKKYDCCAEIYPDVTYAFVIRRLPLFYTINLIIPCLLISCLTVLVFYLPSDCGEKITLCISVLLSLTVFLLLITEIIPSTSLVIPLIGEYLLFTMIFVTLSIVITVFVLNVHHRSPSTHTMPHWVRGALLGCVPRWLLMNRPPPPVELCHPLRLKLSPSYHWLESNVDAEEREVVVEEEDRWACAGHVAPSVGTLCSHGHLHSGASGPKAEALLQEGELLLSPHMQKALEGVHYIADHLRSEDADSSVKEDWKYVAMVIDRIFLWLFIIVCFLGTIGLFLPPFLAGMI
How it was run: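 TEVC on stage IV–V oocytes 1–5 days after equal-ratio cRNA injection (α2β4, α3β4, α4β4, α7). ACh 300 μM, 1 s pulses at 60 s intervals under frog saline perfusion. Peptide perfused to 1 μM, normalized to average of three control responses; higher concentrations by 5 min static bath. IC50 with 95% CI, n oocytes.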

[3] = target: Neuronal acetylcholine receptor; alpha3/beta2 (Homo sapiens, UniProt P17787+P32297); test: Inhibition of human alpha3beta2 nAChR expressed in Xenopus laevis oocytes assessed as inhibition of acetylcholine-induced current response by two-electrode voltage-clamp method; type: cell-based, Oocyte
Neuronal acetylcholine receptor; alpha3/beta2, sequence (P17787 whole entry, the tested form may be a part): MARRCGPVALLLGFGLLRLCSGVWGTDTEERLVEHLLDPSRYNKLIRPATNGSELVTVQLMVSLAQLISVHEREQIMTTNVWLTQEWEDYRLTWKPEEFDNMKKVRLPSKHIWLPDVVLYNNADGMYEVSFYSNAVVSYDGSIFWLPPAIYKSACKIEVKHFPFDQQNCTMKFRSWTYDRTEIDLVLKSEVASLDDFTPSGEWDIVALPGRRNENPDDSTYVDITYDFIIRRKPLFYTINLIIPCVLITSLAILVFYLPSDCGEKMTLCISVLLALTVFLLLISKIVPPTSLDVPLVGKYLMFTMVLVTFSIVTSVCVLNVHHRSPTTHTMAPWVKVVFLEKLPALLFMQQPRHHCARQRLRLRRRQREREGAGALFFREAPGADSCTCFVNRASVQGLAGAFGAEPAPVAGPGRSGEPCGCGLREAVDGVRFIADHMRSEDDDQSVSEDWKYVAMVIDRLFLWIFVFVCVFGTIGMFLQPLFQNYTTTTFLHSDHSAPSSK
Neuronal acetylcholine receptor; alpha3/beta2, sequence (P32297 whole entry, the tested form may be a part): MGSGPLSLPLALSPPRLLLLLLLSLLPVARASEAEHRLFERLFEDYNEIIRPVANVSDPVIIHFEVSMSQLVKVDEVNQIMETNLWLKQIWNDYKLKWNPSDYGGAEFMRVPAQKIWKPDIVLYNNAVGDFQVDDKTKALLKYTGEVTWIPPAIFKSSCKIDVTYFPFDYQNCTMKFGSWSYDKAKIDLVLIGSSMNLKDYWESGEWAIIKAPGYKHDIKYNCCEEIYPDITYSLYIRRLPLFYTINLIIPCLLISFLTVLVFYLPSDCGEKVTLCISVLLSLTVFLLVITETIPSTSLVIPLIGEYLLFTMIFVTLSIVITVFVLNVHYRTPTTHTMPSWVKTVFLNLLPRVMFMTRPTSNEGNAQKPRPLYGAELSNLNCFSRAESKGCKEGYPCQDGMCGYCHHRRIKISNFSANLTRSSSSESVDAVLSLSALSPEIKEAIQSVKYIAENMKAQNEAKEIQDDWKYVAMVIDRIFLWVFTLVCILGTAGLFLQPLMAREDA
How it was run: (§1)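 Two-electrode voltage clamp of stage IV–V oocytes 1–5 days after equal-ratio cRNA injection; ACh 100 μM (β2-containing subtypes, α9α10), 1 s every 60 s in frog saline. Peptide perfused up to 1 μM, responses normalized to mean of three control responses; above 1 μM, 5 min static bath. IC50 with 95% CI; n = oocytes.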

[4] = target: Neuronal acetylcholine receptor; alpha4/beta4 (Rattus norvegicus, UniProt P09483+P12392); type: cell-based, Oocyte
Neuronal acetylcholine receptor; alpha4/beta4, sequence (P09483 whole entry): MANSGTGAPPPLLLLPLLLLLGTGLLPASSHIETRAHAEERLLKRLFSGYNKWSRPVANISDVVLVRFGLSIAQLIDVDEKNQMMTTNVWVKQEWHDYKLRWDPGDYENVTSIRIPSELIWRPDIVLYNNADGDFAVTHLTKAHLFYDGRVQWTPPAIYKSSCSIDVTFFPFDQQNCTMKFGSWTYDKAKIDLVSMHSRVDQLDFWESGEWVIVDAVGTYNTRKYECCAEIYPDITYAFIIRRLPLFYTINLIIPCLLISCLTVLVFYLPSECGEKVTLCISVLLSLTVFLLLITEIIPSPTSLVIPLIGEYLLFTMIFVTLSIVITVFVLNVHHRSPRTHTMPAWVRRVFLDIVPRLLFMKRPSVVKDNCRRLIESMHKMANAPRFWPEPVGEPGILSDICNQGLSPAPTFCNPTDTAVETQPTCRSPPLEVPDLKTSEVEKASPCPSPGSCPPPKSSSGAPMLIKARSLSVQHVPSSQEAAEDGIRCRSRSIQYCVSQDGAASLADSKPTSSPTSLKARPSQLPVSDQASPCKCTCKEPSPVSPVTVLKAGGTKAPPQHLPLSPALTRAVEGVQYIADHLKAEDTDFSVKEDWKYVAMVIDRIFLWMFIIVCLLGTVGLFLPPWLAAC
Neuronal acetylcholine receptor; alpha4/beta4, sequence (P12392 whole entry): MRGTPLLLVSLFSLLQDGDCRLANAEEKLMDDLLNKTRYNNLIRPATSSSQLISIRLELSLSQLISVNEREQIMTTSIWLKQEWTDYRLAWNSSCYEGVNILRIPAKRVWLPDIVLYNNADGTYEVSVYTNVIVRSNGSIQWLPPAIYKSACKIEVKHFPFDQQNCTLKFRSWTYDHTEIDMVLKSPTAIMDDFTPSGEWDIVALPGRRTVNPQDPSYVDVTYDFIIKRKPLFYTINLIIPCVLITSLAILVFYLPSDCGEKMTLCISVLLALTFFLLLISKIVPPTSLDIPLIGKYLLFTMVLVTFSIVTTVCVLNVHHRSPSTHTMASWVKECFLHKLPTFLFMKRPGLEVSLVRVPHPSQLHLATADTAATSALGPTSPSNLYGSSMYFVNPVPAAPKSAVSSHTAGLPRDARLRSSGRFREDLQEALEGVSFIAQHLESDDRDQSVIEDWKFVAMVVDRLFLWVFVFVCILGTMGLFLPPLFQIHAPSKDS

[5] = target: Nicotinic acetylcholine receptor alpha9/alpha10 (Rattus norvegicus, UniProt P43144+Q9JLB5); test: Inhibition of rat alpha9alpha10 nAChR expressed in Xenopus laevis oocytes assessed as inhibition of acetylcholine-induced current response by two-electrode voltage-clamp method; type: cell-based, Oocyte; how it was run: as §1
Nicotinic acetylcholine receptor alpha9/alpha10, sequence (P43144 whole entry): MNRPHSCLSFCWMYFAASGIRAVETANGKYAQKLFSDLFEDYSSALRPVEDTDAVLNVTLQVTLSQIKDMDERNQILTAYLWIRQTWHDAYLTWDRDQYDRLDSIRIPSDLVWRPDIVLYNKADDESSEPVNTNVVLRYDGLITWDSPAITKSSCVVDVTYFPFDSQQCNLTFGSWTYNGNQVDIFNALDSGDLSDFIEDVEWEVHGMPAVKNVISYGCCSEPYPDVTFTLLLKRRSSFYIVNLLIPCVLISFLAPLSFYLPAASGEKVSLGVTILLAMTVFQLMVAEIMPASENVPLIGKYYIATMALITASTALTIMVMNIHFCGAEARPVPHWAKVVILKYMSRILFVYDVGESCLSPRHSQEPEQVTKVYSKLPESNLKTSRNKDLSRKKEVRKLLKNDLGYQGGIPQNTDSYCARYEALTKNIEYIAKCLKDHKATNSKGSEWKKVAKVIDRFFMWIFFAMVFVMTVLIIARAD
Nicotinic acetylcholine receptor alpha9/alpha10, sequence (Q9JLB5 whole entry): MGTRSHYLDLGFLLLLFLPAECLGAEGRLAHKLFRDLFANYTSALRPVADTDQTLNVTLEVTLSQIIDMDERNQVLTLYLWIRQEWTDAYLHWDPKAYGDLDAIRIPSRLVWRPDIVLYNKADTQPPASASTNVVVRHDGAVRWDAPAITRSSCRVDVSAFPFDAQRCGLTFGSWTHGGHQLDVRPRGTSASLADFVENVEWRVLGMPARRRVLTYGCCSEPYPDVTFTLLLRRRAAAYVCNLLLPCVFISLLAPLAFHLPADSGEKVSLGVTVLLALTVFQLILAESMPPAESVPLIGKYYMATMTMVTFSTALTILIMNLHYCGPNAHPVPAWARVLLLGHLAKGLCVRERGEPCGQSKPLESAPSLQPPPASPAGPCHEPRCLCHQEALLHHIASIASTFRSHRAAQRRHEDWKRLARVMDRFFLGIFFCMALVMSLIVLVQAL

Homo sapiens [6] = species on record: Homo sapiens; test: Selectivity ratio of IC50 for human alpha4beta4 nAChR to IC50 for human alpha6/alpha3beta4 nAChR
How it was run: (§2)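 Ratio of each subtype's IC50, from TEVC inhibition of ACh-evoked currents in X. laevis oocytes, to the IC50 at the same species' α6/α3β4 nAChR; IC50 values with 95% CI, n = number of oocytes.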

Homo sapiens [7] = species on record: Homo sapiens; test: Selectivity ratio of IC50 for human alpha6/alpha3beta2beta3 nAChR to IC50 for human alpha6/alpha3beta4 nAChR; how it was run: as §2
Rattus norvegicus = species on record: Rattus norvegicus; test: Selectivity ratio of IC50 for rat alpha6/alpha3beta2beta3 nAChR to IC50 for rat alpha6/alpha3beta4 nAChR; how it was run: as §2
[8] = target: T1, Neuronal acetylcholine receptor; alpha2/beta4; test: Inhibition of human alpha2beta4 nAChR expressed in Xenopus laevis oocytes assessed as inhibition of acetylcholine-induced current response at 10 uM by two-electrode voltage-clamp method relative to control; type: cell-based; settings: Oocyte
How it was run: (§3)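 Stage IV–V X. laevis oocytes expressing equal-ratio cRNAs of α2β4, α3β4, α4β4 or α7 subunits; TEVC 1–5 days after injection. ACh 300 μM, 1 s at 60 s intervals. 10 μM peptide as 5 min static bath, normalized to ACh response after 5 min bath of control saline; mean ± SD, n = 4.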

[9] = target: Neuronal acetylcholine receptor subunit alpha-7 (Homo sapiens, UniProt P36544); test: Inhibition of human alpha7 nAChR expressed in Xenopus laevis oocytes assessed as inhibition of acetylcholine-induced current response at 10 uM by two-electrode voltage-clamp method relative to control; type: cell-based; settings: Oocyte; how it was run: as §3
Neuronal acetylcholine receptor subunit alpha-7, sequence (P36544 whole entry): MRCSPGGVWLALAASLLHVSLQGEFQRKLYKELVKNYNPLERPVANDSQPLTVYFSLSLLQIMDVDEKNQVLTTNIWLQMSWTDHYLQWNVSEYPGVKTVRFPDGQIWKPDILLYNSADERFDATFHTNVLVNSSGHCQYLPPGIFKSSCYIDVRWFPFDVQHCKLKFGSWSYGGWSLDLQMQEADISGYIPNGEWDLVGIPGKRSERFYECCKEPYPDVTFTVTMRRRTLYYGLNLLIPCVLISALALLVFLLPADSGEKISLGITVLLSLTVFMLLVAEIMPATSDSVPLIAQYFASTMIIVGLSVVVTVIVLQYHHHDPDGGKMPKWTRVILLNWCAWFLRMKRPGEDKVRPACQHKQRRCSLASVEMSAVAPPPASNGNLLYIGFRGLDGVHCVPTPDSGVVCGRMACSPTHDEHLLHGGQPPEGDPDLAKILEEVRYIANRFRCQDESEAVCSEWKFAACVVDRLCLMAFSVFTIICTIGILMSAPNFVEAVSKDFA

[10] = target: Neuronal acetylcholine receptor; alpha4/beta4 (Rattus norvegicus) (UniProt P09483+P12392); test: Inhibition of rat alpha4beta4 nAChR expressed in Xenopus laevis oocytes assessed as inhibition of acetylcholine-induced current response at 10 uM by two-electrode voltage-clamp method relative to control; type: cell-based; settings: Oocyte; how it was run: as §3

## CC[C@H](C)[C@@H]1NC(=O)[C@H](CCC(=O)O)NC(=O)[C@@H]2CCCN2C(=O)[C@H](Cc2cnc[nH]2)NC(=O)[C@H](CC(N)=O)NC(=O)[C@H](C(C)C)NC(=O)[C@H](CC(N)=O)NC(=O)[C@@H]2CSSC[C@H](NC(=O)CN)C(=O)N[C@@H](CSSC[C@@H](C(N)=O)NC1=O)C(=O)N[C@@H](CO)C(=O)N[C@@H](Cc1cnc[nH]1)C(=O)N1CCC[C@H]1C(=O)N[C@@H](C(C)C)C(=O)N2 (H-GCCSHPVCNVNHPEIC-NH2; disulfide 2-8, 3-16)
[1]
  Activity: 6%
[2]
  IC50: > 10 µM
[3]
  IC50: > 10 µM
[4]
  IC50: > 10 µM
[5]
  IC50: > 10 µM
Homo sapiens [6]
  Ratio IC50: 20100
Homo sapiens [7]
  Ratio IC50: 675
Rattus norvegicus
  Ratio IC50: 227
[8]
  inhibition: 84%
[9]
  inhibition: 89%
[10]
  inhibition: 81%

— ChEMBL document CHEMBL4811225 (J Med Chem, 2021)
